Data on 24 molecules can be found in ChEMBL document CHEMBL1156908, “Characterization of tunable piperidine and piperazine carbamates as inhibitors of endocannabinoid hydrolases” (J Med Chem, 2010).

The species named for one assay is Mus musculus. As to the kind of experiment: Selectivity ratio of IC50 for mouse FAAH to IC50 for mouse MAGL. Put shortly: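 Competitive ABPP on mouse brain membrane proteome (Dounce-homogenized in PBS pH 7.5, 64,000 × g pellet, resuspended), diluted to 1 mg/ml in PBS. Inhibitor preincubated 30 min at 37°C, then FP-rhodamine 1 μM final for 30 min at 25°C. SDS-PAGE and in-gel fluorescence scanning. IC50s for FAAH and MAGL come from integrated band intensities, means of ≥3 runs; the ratio is taken from these.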

The target of assay [1] is T1, Fatty-acid amide hydrolase 1 (Mus musculus, UniProt O08914).
T1 sequence (O08914 whole entry): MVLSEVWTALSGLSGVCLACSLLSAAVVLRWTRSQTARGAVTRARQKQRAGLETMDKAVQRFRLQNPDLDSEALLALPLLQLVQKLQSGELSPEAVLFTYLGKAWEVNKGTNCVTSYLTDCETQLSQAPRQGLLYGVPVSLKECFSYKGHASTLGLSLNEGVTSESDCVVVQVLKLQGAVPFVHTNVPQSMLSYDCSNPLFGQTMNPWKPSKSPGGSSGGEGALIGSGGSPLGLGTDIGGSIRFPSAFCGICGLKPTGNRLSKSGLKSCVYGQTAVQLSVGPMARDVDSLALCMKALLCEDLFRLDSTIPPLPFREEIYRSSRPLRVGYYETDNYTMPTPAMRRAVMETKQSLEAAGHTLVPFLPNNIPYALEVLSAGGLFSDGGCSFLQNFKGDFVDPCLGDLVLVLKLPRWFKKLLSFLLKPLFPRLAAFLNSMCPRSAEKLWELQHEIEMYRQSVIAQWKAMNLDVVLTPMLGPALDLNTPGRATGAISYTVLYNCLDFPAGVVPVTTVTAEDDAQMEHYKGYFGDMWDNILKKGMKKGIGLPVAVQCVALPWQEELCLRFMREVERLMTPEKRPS
In words: Inhibition of FAAH in mouse brain membrane. The assay is classed as cell membranes. The method, boiled down: (§1)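 Mouse brain membrane fraction (Dounce homogenized in PBS pH 7.5, 1,400 × g debris spin, 64,000 × g 45 min pellet, resuspended) at 1 mg/ml in PBS. Inhibitor preincubated 30 min at 37°C, then FP-rhodamine 1 μM final for 30 min at 25°C. SDS-PAGE with in-gel fluorescence scanning. IC50 from fitted integrated band intensities, mean of at least triplicates.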

Assay [2] has as its target T2, Monoacylglycerol lipase ABHD6 (Mus musculus, UniProt Q8R2Y0).
T2 sequence (Q8R2Y0 whole entry): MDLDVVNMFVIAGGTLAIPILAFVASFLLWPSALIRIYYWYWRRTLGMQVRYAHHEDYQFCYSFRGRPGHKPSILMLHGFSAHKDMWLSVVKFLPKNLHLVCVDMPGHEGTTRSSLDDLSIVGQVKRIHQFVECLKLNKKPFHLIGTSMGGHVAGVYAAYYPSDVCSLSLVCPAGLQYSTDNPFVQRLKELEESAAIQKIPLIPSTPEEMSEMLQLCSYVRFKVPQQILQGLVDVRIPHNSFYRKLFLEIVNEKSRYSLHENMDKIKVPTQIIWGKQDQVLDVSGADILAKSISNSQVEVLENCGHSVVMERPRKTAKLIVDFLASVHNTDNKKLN
As to the kind of experiment: Inhibition of ABHD6 in mouse brain membrane. The format is cell membranes. The method, boiled down:
as §1

For a further assay, the target named is T3, Monoglyceride lipase (Mus musculus, UniProt O35678).
T3 sequence (O35678 whole entry): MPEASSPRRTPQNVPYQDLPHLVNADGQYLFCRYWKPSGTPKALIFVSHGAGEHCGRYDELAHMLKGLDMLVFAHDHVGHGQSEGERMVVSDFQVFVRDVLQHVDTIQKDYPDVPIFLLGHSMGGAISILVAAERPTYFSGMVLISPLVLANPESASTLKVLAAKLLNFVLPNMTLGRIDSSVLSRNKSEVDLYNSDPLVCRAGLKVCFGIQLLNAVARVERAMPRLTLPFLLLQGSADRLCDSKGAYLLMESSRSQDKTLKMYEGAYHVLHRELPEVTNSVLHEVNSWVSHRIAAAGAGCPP
In words: Inhibition of MAGL in mouse brain membrane. The format is cell membranes. The method, boiled down: as §1

Assay [3] deals with T4, Patatin-like phospholipase domain-containing protein 6 (Mus musculus, UniProt Q3TRM4).
T4 sequence (Q3TRM4 whole entry): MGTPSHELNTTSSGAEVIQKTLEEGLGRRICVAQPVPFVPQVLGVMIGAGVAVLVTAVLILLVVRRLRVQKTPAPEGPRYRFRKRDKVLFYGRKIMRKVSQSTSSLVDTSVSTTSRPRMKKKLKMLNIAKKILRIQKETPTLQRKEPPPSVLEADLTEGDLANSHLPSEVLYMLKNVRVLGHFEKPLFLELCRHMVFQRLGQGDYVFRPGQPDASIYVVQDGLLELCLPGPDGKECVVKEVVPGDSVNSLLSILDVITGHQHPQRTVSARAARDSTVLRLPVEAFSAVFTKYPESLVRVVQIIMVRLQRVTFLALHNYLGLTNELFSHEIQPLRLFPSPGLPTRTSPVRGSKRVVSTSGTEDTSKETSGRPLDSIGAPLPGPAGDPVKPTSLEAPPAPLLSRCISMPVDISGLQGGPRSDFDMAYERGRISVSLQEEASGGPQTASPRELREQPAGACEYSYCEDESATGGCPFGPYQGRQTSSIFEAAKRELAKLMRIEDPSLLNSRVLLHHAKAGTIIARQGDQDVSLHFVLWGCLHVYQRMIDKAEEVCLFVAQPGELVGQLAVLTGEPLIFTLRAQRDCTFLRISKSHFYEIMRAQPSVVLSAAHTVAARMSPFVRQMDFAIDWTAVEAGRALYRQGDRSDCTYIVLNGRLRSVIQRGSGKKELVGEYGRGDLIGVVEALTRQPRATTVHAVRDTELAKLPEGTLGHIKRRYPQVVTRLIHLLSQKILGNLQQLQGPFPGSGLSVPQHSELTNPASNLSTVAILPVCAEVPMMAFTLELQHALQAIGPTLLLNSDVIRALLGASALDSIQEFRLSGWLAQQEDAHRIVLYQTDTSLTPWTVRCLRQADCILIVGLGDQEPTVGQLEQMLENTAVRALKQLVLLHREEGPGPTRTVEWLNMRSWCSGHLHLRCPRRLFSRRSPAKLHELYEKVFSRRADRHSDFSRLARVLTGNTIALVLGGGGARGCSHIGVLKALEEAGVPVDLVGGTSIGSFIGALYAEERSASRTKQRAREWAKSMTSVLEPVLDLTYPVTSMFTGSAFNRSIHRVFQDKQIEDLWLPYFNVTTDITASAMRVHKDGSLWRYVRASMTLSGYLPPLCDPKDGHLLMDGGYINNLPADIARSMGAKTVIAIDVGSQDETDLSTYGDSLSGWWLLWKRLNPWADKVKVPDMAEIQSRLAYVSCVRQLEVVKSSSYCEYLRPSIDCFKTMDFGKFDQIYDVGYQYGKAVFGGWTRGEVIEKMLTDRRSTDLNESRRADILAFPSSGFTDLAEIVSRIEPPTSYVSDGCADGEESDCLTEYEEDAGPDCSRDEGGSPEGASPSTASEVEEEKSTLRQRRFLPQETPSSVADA
In words: Inhibition of NTE in mouse brain membrane. The assay is classed as cell membranes. Put shortly:
as §1

Bounds are passed on as bounds.

A word on the IC50: it is the concentration that inhibits the measured activity by half. Read a low IC50 as greater potency in that assay.

Take `COc1ccc(C(c2ccc(OC)cc2)C2CCN(C(=O)Oc3ccc([N+](=O)[O-])cc3)CC2)cc1`: in the assay listed under Mus musculus, the Ratio IC50 came out at 549. In addition, the values for the half-maximal inhibitory concentration (IC50) (in assay [1]; in assay [2]; on Monoglyceride lipase) were 40100 nM, 550 nM and 73 nM, respectively.
On to `O=C(Oc1ccc([N+](=O)[O-])cc1)N1CCC(=C(c2ccccc2)c2ccccc2)CC1`, for which the Ratio IC50 in the assay listed under Mus musculus amounted to 3. Besides, the IC50 in assay [1] turned out to be 3500 nM; in assay [2] it was 1300 nM; against Monoglyceride lipase it was 1390 nM.
In the case of `O=C(Oc1ccc([N+](=O)[O-])cc1)N1CCN(Cc2ccccc2)CC1`, the IC50 in assay [1] came to 930 nM; in assay [2] it was 740 nM; against Monoglyceride lipase, 900 nM; in assay [3], 610 nM.
In the case of `O=C(Oc1ccc([N+](=O)[O-])cc1)N1CCN(Cc2ccc(-c3ccccc3)o2)CC1`, the IC50 in assay [1] turned out to be 20 nM; in assay [2], 220 nM; against Monoglyceride lipase, 90 nM; in assay [3], 250 nM.
In the case of `COc1ccc(C(O)(c2ccc(OC)c(OC)c2)C2CCN(C(=O)Oc3ccc([N+](=O)[O-])cc3)CC2)cc1OC`, the concentration for half-maximal inhibition (IC50) in assay [1] is above 50000 nM; in assay [2] it was 6960 nM; on Monoglyceride lipase, 1300 nM.
As to `CN(C)c1ccc(C(O)(c2ccc(N(C)C)cc2)C2CCN(C(=O)Oc3ccc([N+](=O)[O-])cc3)CC2)cc1`, in the assay filed under Mus musculus, the Ratio IC50 turned out to be 5. The values for the IC50 (in assay [1]; in assay [2]; on Monoglyceride lipase) were 10500 nM, 1020 nM and 2120 nM, respectively.
With `O=C(Oc1ccc([N+](=O)[O-])cc1)N1CCC(C(O)(c2ccccc2)c2ccccc2)CC1`, the Ratio IC50 in the assay listed under Mus musculus amounted to 6. In addition, the results for the IC50 (in assay [1]; in assay [2]; at Monoglyceride lipase) were 4340 nM, 1100 nM and 690 nM, respectively.
For `COc1ccccc1C(O)(c1ccccc1OC)C1CCN(C(=O)Oc2ccc([N+](=O)[O-])cc2)CC1`, the IC50 in assay [1] worked out at 15100 nM; in assay [2], 1100 nM; against Monoglyceride lipase it was 510 nM.
`O=C(Oc1ccc([N+](=O)[O-])cc1)N1CCN(C2c3ccccc3Oc3ccccc32)CC1`: the Ratio IC50 in the assay filed under Mus musculus worked out at 2. The IC50 in assay [1] came to 9000 nM; in assay [2], 2120 nM; on Monoglyceride lipase, 6120 nM.
Take `O=C(Oc1ccc([N+](=O)[O-])cc1)N1CCN(Cc2cc(-c3ccccc3)cs2)CC1`: the IC50 in assay [1] came out at 280 nM; in assay [2], 1000 nM; against Monoglyceride lipase, 10 nM; in assay [3], 890 nM.
Take `CN(C(=O)Oc1ccc([N+](=O)[O-])cc1)C(c1ccccc1)c1ccccc1`: the IC50 (in assay [1]; in assay [2]; on Monoglyceride lipase) was above 50000 nM throughout.
Regarding `O=C(Oc1ccc([N+](=O)[O-])cc1)N1CCN(Cc2ccccc2-c2ccccc2)CC1`, the IC50 was 3570 nM in assay [1], 2860 nM in assay [2], 670 nM at Monoglyceride lipase and 330 nM in assay [3].
Regarding `COc1ccc(C(O)(c2ccc(OC)cc2)C2CCN(C(=O)Oc3ccc([N+](=O)[O-])cc3)CC2)cc1`, in the assay listed under Mus musculus, the Ratio IC50 was 68. Further, the IC50 in assay [1] was determined as 2660 nM; in assay [2] it was 2110 nM; against Monoglyceride lipase, 40 nM.
For `O=C(Oc1ccc([N+](=O)[O-])cc1)N1CCN(C(c2ccc(F)cc2)c2ccc(F)cc2)CC1`, in that order: 27, 5410 nM, 900 nM and 200 nM.
Regarding `O=C(Oc1ccc([N+](=O)[O-])cc1)N1CCN(Cc2ccc(-c3ccccc3)cc2)CC1`, the IC50 came to 4600 nM in assay [1], 1650 nM in assay [2], 15 nM against Monoglyceride lipase and 4270 nM in assay [3].
Consider `CN(CCC(c1ccccc1)c1ccccc1)C(=O)Oc1ccc([N+](=O)[O-])cc1`, for which the IC50 (in assay [1]; in assay [2]; against Monoglyceride lipase) was above 50000 nM each time.
Take `O=C(Oc1ccc([N+](=O)[O-])cc1)N1CCN(Cc2ccc3ccccc3n2)CC1`: the IC50 turned out to be 1040 nM in assay [1], 490 nM in assay [2], 80 nM at Monoglyceride lipase and 910 nM in assay [3].
`O=C(Oc1ccc([N+](=O)[O-])cc1)N1CCC2(CC1)OC2(c1ccccc1)c1ccccc1`: the Ratio IC50 in the assay listed under Mus musculus was 29. Also, the IC50 in assay [1] turned out to be 5850 nM; in assay [2], 380 nM; against Monoglyceride lipase it was 200 nM.
In the case of `O=C(Oc1ccc([N+](=O)[O-])cc1)N1CCN(Cc2ccc(-c3ccccc3)s2)CC1`, the IC50 in assay [1] is 40 nM; in assay [2], 220 nM; against Monoglyceride lipase, 50 nM; in assay [3], 80 nM.
Take `O=C(Oc1ccc([N+](=O)[O-])cc1)N1CCC(C(O)(c2ccc3c(c2)OCO3)c2ccc3c(c2)OCO3)CC1`: in assay [2], half-maximal inhibition (IC50) required 3270 nM.
As to `O=C(Oc1ccc([N+](=O)[O-])cc1)N1CCN(Cc2ccc3ccccc3c2)CC1`, the IC50 in assay [1] was 380 nM; in assay [2] it was 150 nM; at Monoglyceride lipase it was 70 nM; in assay [3] it was 1100 nM.
For `COc1ccc(CN2CCN(C(=O)Oc3ccc([N+](=O)[O-])cc3)CC2)cc1`, in that order: 1050 nM, 1270 nM, 1530 nM and 480 nM.
For the molecule `COc1ccc(C(O)(c2ccc(OC)cc2)C2CCN(C(=O)Oc3ccc([N+](=O)[O-])cc3)C2)cc1` (stereo not drawn), the IC50 (in assay [1]; in assay [2]; against Monoglyceride lipase) was above 50000 nM in each case.
On to `COc1cc(OCc2ccccc2)ccc1CN1CCN(C(=O)Oc2ccc([N+](=O)[O-])cc2)CC1`, for which the IC50 in assay [1] was 930 nM; in assay [2], 310 nM; against Monoglyceride lipase it was 90 nM; in assay [3], 420 nM.
